Laboratory results reported in ChEMBL document CHEMBL2146359, “HCV NS5A replication complex inhibitors. Part 2: investigation of stilbene prolinamides” (Bioorg Med Chem Lett, 2012).

Key:
[1] = Cytotoxicity against human HuH7 cells after 72 hrs by Alamar Blue assay; type: cell-based; conditions: Huh-7 cells
[2] = system: Bovine viral diarrhea virus 1; assay: Antiviral activity against BVDV1; type: functional, organism-based; conditions: Bovine viral diarrhea virus isolates and strains
Hepatitis C virus = assay: Antiviral activity against HCV genotype 1b infected in human Huh7 cells assessed as inhibition of viral replication by FRET assay; type: functional, organism-based, Hepacivirus hominis; conditions: Huh-7
Method in brief: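 Replicon potency values are the means of at least two experiments.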

Row | SMILES | CC50 at 72 h [1] [µM] | EC50 [2] [µM] | EC50 (Hepatitis C virus) [µM]
1 | O=C(Nc1ccc(/C=C/c2ccc(NC(=O)[C@@H]3CCCN3C(=O)Cc3ccccc3)cc2)cc1)[C@@H]1CCCN1C(=O)Cc1ccccc1 | > 10 | > 10 | –
2 | C[C@@H](C(=O)N1CCC[C@H]1C(=O)Nc1ccc(/C=C/c2ccc(NC(=O)[C@@H]3CCCN3C(=O)[C@H](C)c3ccccc3)cc2)cc1)c1ccccc1 | > 10 | > 10 | < 0.005
3 | O=C(Nc1ccc(/C=C/c2ccc(NC(=O)[C@@H]3C4CC4CN3C(=O)OCc3ccccc3)cc2)cc1)[C@@H]1C2CC2CN1C(=O)OCc1ccccc1 (stereo partly specified) | > 10 | > 10 | 0.089
4 | O=C(Nc1ccc(/C=C/c2ccc(NC(=O)[C@@H]3CCCN3C(=O)Cc3ccccc3)cc2)cc1)[C@@H]1CCCN1 | > 10 | > 10 | 1.39
5 | CC(=O)Nc1ccc(/C=C/c2ccc(NC(=O)[C@@H]3CCCN3C(=O)Cc3ccccc3)cc2)cc1 | > 10 | > 10 | 1.64
6 | Nc1ccc(/C=C/c2ccc(NC(=O)[C@@H]3CCCN3C(=O)Cc3ccccc3)cc2)cc1 | > 10 | > 10 | > 10
7 | C[C@H](NC(=O)Cc1ccccc1)C(=O)Nc1ccc(/C=C/c2ccc(NC(=O)[C@@H]3CCCN3C(=O)Cc3ccccc3)cc2)cc1 | > 10 | > 10 | 0.00257
8 | CC(=O)N[C@@H](C)C(=O)Nc1ccc(/C=C/c2ccc(NC(=O)[C@@H]3CCCN3C(=O)Cc3ccccc3)cc2)cc1 | > 10 | > 10 | 0.153
9 | O=C(Cc1ccccc1)NCC(=O)Nc1ccc(/C=C/c2ccc(NC(=O)[C@@H]3CCCN3C(=O)Cc3ccccc3)cc2)cc1 | > 10 | > 10 | 0.768
10 | C[C@H](NC(=O)OCc1ccccc1)C(=O)Nc1ccc(/C=C/c2ccc(NC(=O)[C@H](C)NC(=O)OCc3ccccc3)cc2)cc1 | > 10 | > 10 | 3.21
11 | C[C@@H](C(=O)Nc1ccc(/C=C/c2ccc(NC(=O)[C@H](C)N(C)C(=O)OCc3ccccc3)cc2)cc1)N(C)C(=O)OCc1ccccc1 | > 10 | > 10 | 0.0731
12 | O=C(Nc1ccc(/C=C/c2ccc(NC(=O)[C@@H]3CCN3C(=O)OCc3ccccc3)cc2)cc1)[C@@H]1CCN1C(=O)OCc1ccccc1 | > 10 | > 10 | 0.058
13 | O=C(Nc1ccc(/C=C/c2ccc(NC(=O)[C@@H]3CCCCN3C(=O)OCc3ccccc3)cc2)cc1)[C@@H]1CCCCN1C(=O)OCc1ccccc1 | > 10 | > 10 | 0.0627
14 | O=C(Nc1ccc(/C=C/c2ccc(NC(=O)[C@@H]3Cc4ccccc4N3C(=O)OCc3ccccc3)cc2)cc1)[C@@H]1Cc2ccccc2N1C(=O)OCc1ccccc1 | > 10 | > 10 | 0.0669
15 | O=C(Nc1ccc(/C=C/c2ccc(NC(=O)[C@@H]3[C@H]4CCC[C@H]4CN3C(=O)OCc3ccccc3)cc2)cc1)[C@@H]1[C@H]2CCC[C@H]2CN1C(=O)OCc1ccccc1 | > 10 | > 10 | 0.12
16 | O=C(Nc1ccc(/C=C/c2ccc(NC(=O)[C@@H]3COCN3C(=O)OCc3ccccc3)cc2)cc1)[C@@H]1COCN1C(=O)OCc1ccccc1 | > 10 | > 10 | 0.00614
17 | O=C(Nc1ccc(/C=C/c2ccc(NC(=O)[C@@H]3C[C@H](O)CN3C(=O)OCc3ccccc3)cc2)cc1)[C@@H]1C[C@H](O)CN1C(=O)OCc1ccccc1 | > 10 | > 10 | 0.0115
18 | CO[C@@H]1C[C@@H](C(=O)Nc2ccc(/C=C/c3ccc(NC(=O)[C@@H]4C[C@@H](OC)CN4C(=O)OCc4ccccc4)cc3)cc2)N(C(=O)OCc2ccccc2)C1 | > 10 | > 10 | < 0.005
19 | CCO[C@@H]1C[C@@H](C(=O)Nc2ccc(/C=C/c3ccc(NC(=O)[C@@H]4C[C@@H](OCC)CN4C(=O)OCc4ccccc4)cc3)cc2)N(C(=O)OCc2ccccc2)C1 | > 10 | > 10 | 0.038
20 | CO[C@H]1C[C@@H](C(=O)Nc2ccc(/C=C/c3ccc(NC(=O)[C@@H]4C[C@H](OC)CN4C(=O)OCc4ccccc4)cc3)cc2)N(C(=O)OCc2ccccc2)C1 | > 10 | > 10 | < 0.005
21 | CCO[C@H]1C[C@@H](C(=O)Nc2ccc(/C=C/c3ccc(NC(=O)[C@@H]4C[C@H](OCC)CN4C(=O)OCc4ccccc4)cc3)cc2)N(C(=O)OCc2ccccc2)C1 | > 10 | > 10 | 0.015
22 | CC(C)(C)O[C@H]1C[C@@H](C(=O)Nc2ccc(/C=C/c3ccc(NC(=O)[C@@H]4C[C@H](OC(C)(C)C)CN4C(=O)OCc4ccccc4)cc3)cc2)N(C(=O)OCc2ccccc2)C1 | > 10 | > 10 | 0.35

Row | SMILES | CC50 at 72 h [1] [µM] | EC50 [2] [µM] | EC50 (Hepatitis C virus) [µM]
23 | CC(C)(C)NC(=O)O[C@@H]1C[C@@H](C(=O)Nc2ccc(/C=C/c3ccc(NC(=O)[C@@H]4C[C@@H](OC(=O)NC(C)(C)C)CN4C(=O)OCc4ccccc4)cc3)cc2)N(C(=O)OCc2ccccc2)C1 | > 10 | > 10 | > 10
24 | N[C@H]1C[C@@H](C(=O)Nc2ccc(/C=C/c3ccc(NC(=O)[C@@H]4C[C@H](N)CN4C(=O)OCc4ccccc4)cc3)cc2)N(C(=O)OCc2ccccc2)C1 | > 10 | > 10 | 1.29
25 | CN(C)[C@H]1C[C@@H](C(=O)Nc2ccc(/C=C/c3ccc(NC(=O)[C@@H]4C[C@H](N(C)C)CN4C(=O)OCc4ccccc4)cc3)cc2)N(C(=O)OCc2ccccc2)C1 | > 10 | > 10 | 0.01
26 | C[C@H](C(=O)N1CCC[C@H]1C(=O)Nc1ccc(/C=C/c2ccc(NC(=O)[C@@H]3CCCN3C(=O)[C@@H](C)c3ccccc3)cc2)cc1)c1ccccc1 | > 10 | > 10 | 0.005
27 | O=C(Nc1ccc(/C=C/c2ccc(NC(=O)[C@@H]3CCCN3C(=O)c3ccccc3)cc2)cc1)[C@@H]1CCCN1C(=O)c1ccccc1 | > 10 | > 10 | 0.102
28 | CC(=O)N1CCC[C@H]1C(=O)Nc1ccc(/C=C/c2ccc(NC(=O)[C@@H]3CCCN3C(C)=O)cc2)cc1 | > 10 | > 10 | 2.38
29 | O=C(Nc1ccc(/C=C/c2ccc(NC(=O)[C@@H]3CCCN3C(=O)Cc3ccccn3)cc2)cc1)[C@@H]1CCCN1C(=O)Cc1ccccn1 | > 10 | > 10 | 0.00222
30 | O=C(Nc1ccc(/C=C/c2ccc(NC(=O)[C@@H]3CCCN3C(=O)Cc3ccncc3)cc2)cc1)[C@@H]1CCCN1C(=O)Cc1ccncc1 | > 10 | > 10 | 0.172
31 | O=C(Nc1ccc(/C=C/c2ccc(NC(=O)[C@@H]3CCCN3C(=O)Cc3cccs3)cc2)cc1)[C@@H]1CCCN1C(=O)Cc1cccs1 | > 10 | > 10 | 0.00128
32 | Cn1cccc1CC(=O)N1CCC[C@H]1C(=O)Nc1ccc(/C=C/c2ccc(NC(=O)[C@@H]3CCCN3C(=O)Cc3cccn3C)cc2)cc1 | > 10 | > 10 | 0.0102
33 | Cc1cc(CC(=O)N2CCC[C@H]2C(=O)Nc2ccc(/C=C/c3ccc(NC(=O)[C@@H]4CCCN4C(=O)Cc4cc(C)no4)cc3)cc2)on1 | > 10 | > 10 | 0.0762
34 | Cn1cnc(CC(=O)N2CCC[C@H]2C(=O)Nc2ccc(/C=C/c3ccc(NC(=O)[C@@H]4CCCN4C(=O)Cc4cn(C)cn4)cc3)cc2)c1 | > 10 | > 10 | 0.0867
35 | O=C(Nc1ccc(/C=C/c2ccc(NC(=O)[C@@H]3CCCN3C(=O)Cc3c[nH]cn3)cc2)cc1)[C@@H]1CCCN1C(=O)Cc1c[nH]cn1 | > 10 | > 10 | 1
36 | Cc1nc2sccn2c1C(=O)N1CCC[C@H]1C(=O)Nc1ccc(/C=C/c2ccc(NC(=O)[C@@H]3CCCN3C(=O)c3c(C)nc4sccn34)cc2)cc1 | > 10 | > 10 | 0.0579
37 | O=C(Nc1ccc(/C=C/c2ccc(NC(=O)[C@@H]3CCCN3C(=O)c3c[nH]c4ccccc34)cc2)cc1)[C@@H]1CCCN1C(=O)c1c[nH]c2ccccc12 | > 10 | > 10 | 0.111
38 | Cn1cc(C(=O)N2CCC[C@H]2C(=O)Nc2ccc(/C=C/c3ccc(NC(=O)[C@@H]4CCCN4C(=O)c4cn(C)c5ccccc45)cc3)cc2)c2ccccc21 | > 10 | > 10 | 0.14
39 | O=C(Nc1ccc(/C=C/c2ccc(NC(=O)[C@@H]3CCCN3C(=O)C3Cc4ccccc4O3)cc2)cc1)[C@@H]1CCCN1C(=O)C1Cc2ccccc2O1 (stereo partly specified) | > 10 | > 10 | 0.011
40 | O=C(Nc1ccc(/C=C/c2ccc(NC(=O)[C@@H]3CCCN3C(=O)c3ccc4occc4c3)cc2)cc1)[C@@H]1CCCN1C(=O)c1ccc2occc2c1 | > 10 | > 10 | 0.056
41 | Cc1nc2ccccn2c1C(=O)N1CCC[C@H]1C(=O)Nc1ccc(/C=C/c2ccc(NC(=O)[C@@H]3CCCN3C(=O)c3c(C)nc4ccccn34)cc2)cc1 | > 10 | > 10 | 0.0868
42 | O=C(Nc1ccc(/C=C/c2ccc(NC(=O)[C@@H]3CCCN3C(=O)c3cccc4ccccc34)cc2)cc1)[C@@H]1CCCN1C(=O)c1cccc2ccccc12 | > 10 | > 10 | 1.63
43 | O=C(Nc1ccc(/C=C/c2ccc(NC(=O)[C@@H]3CCCN3C(=O)c3ccc4ccccc4c3)cc2)cc1)[C@@H]1CCCN1C(=O)c1ccc2ccccc2c1 | > 10 | > 10 | 10
44 | CCc1ccccc1C(=O)N1CCC[C@H]1C(=O)Nc1ccc(/C=C/c2ccc(NC(=O)[C@@H]3CCCN3C(=O)c3ccccc3CC)cc2)cc1 | > 10 | > 10 | 1.13
